In ChEMBL document CHEMBL1629579, “Correlating echinocandin MIC and kinetic inhibition of fks1 mutant glucan synthases for Candida albicans: implications for interpretive breakpoints” (Antimicrob Agents Chemother, 2009):
In brackets after ≈: the same amount, converted by molar mass. Numbered stars: 1 amine (or outer) side, 2 acyl side, 3 side chain; on linkers, the order of the positions; unused ones are H or OH. Bridge positions count the residues as written; N and C are the ends. Square brackets hold non-standard residues; d marks the D form. Peptide text beside a SMILES is read from it. * marks the point of attachment. hTyr(3S-OH,4S-OH,3'-OSO3H) = N[C@H](C(=O)O)[C@H](O)[C@@H](O)c1ccc(O)c(OS(=O)(=O)O)c1; pTerphenylCO(4''-OnC5H11) = CCCCCOc1ccc(-c2ccc(-c3ccc(C(=O)*)cc3)cc2)cc1; Orn(4R-OH,5R-OH) = O=C([C@H](C[C@@H](O)[C@@H](O)N[*:3])N[*:1])[*:2]; hTyr(3S-OH,4S-OH) = N[C@H](C(=O)O)[C@H](O)[C@@H](O)c1ccc(O)cc1; Pro(3S-OH,4S-Me) = C[C@H]1CN[C@H](C(=O)O)[C@H]1O; X1 = CCCCCOc1ccc(-c2cc(-c3ccc(C(=O)*)cc3)no2)cc1; Gln(3R-OH) = NC(=O)C[C@@H](O)[C@H](N)C(=O)O; Hyp = O=C(O)[C@@H]1C[C@@H](O)CN1

What was measured:
[1] = test system: Candida albicans; assay: Activity at Candida albicans 36082 1,3-beta-D-glucan synthase subunit FKS1p
Procedure, shortened: (§1)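 Glucan synthase from cells grown at 37°C with vigorous shaking to early stationary phase in YPD. Membrane enzyme enriched by product entrapment. Serial echinocandin dilutions; ANF controls held 1% DMSO. Reaction started by adding enzyme, run 60 min at 25°C in a filtration polymerization assay, stopped on ice. IC50 from a variable-slope sigmoidal fit; means of three repetitions on separate days.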

[2] = Inhibition of Candida albicans 89 1,3-beta-D-glucan synthase subunit FKS1p C1934A mutant
Procedure, shortened: (§2)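 Enzyme is product-entrapped 1,3-β-D-glucan synthase, enriched from membranes of each strain grown at 37°C with shaking in YPD broth to early stationary phase. Filtration polymerization assay uses [3H]UDPG, started by adding enzyme and run 60 min at 25°C. Echinocandins are added as serial dilutions, with 1% DMSO controls for anidulafungin. IC50 is from a variable-slope sigmoidal fit; values are triplicate arithmetic means.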

[3] = test system: Candida albicans; assay: Activity at Candida albicans A15-10 1,3-beta-D-glucan synthase subunit FKS1p T1933C mutant
[4] = test system: Candida albicans; assay: Antimicrobial activity against Candida albicans 3107 by M27-A3 method in presence of 50% human serum; format: functional
Procedure, shortened: (§3)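 Broth microdilution per CLSI M27-A3 in RPMI 1640, done in triplicate on three separate days. Each strain was tested with and without 50% human serum. C. krusei ATCC 6258 and C. parapsilosis ATCC 22019 served as QC strains. Arithmetic means are reported, and geometric means were used for comparison.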

[5] = test system: Candida albicans; assay: Antimicrobial activity against Candida albicans 122 harboring FKS1 C1946A mutant gene and FKS1 hotspot1 P649H mutant gene by M27-A3 method in presence of 50% human serum; format: functional; procedure, shortened: as §3
[6] = Inhibition of Candida albicans 205 1,3-beta-D-glucan synthase subunit FKS1p T1933C mutant; procedure, shortened: as §2
[7] = test system: Candida albicans; assay: Antimicrobial activity against Candida albicans 194 harboring FKS1 C1934T/G4082R mutant gene and FKS1 hotspot1 S645F mutant gene and FKS1 hotspot2 R1361R/H mutant gene by M27-A3 method in presence of 50% human serum; format: functional; procedure, shortened: as §3
[8] = Inhibition of Candida albicans 90028 1,3-beta-D-glucan synthase subunit FKS1p; procedure, shortened: as §2
[9] = test system: Candida albicans; assay: Activity at Candida albicans 122 1,3-beta-D-glucan synthase subunit FKS1p C1946A mutant
Procedure, shortened: (§4)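 Product-entrapped 1,3-β-D-glucan synthase from cells grown in YPD at 37°C to early stationary phase. Wells held 50 mM HEPES pH 7.5, 10% glycerol, 1.5 mg/ml BSA, 25 mM KF, 1 mM EDTA, 25 μM GTP-γ-S, 1 μg enzyme and [3H]UDPG (0.015–2 mM). Reactions ran 60 min at 25°C. Vmax and Km came from Lineweaver-Burke plots, in triplicate.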

[10] = test system: Candida albicans; assay: Antimicrobial activity against Candida albicans A15 harboring FKS1 T1933Y mutant gene and FKS1 hotspot1 S645S/P mutant gene by M27-A3 method; format: functional; procedure, shortened: as §3
[11] = test system: Candida albicans; assay: Activity at Candida albicans 149 1,3-beta-D-glucan synthase subunit FKS1p G1942T mutant; procedure, shortened: as §4
[12] = test system: Candida albicans; assay: Antimicrobial activity against Candida albicans 149 harboring FKS1 G1942T mutant gene and FKS1 hotspot1 D648Y mutant gene by M27-A3 method in presence of 50% human serum; format: functional; procedure, shortened: as §3
[13] = test system: Candida albicans; assay: Activity at Candida albicans 85 1,3-beta-D-glucan synthase subunit FKS1p C1934T mutant; procedure, shortened: as §4
[14] = test system: Candida albicans; assay: Antimicrobial activity against Candida albicans 1002 by M27-A3 method in presence of 50% human serum; format: functional; procedure, shortened: as §3
[15] = test system: Candida albicans; assay: Activity at Candida albicans 90028 1,3-beta-D-glucan synthase subunit FKS1p; procedure, shortened: as §1
[16] = Inhibition of Candida albicans 121 1,3-beta-D-glucan synthase subunit FKS1p G4082A mutant; procedure, shortened: as §2
[17] = test system: Candida albicans; assay: Selectivity ratio of Ki for Candida albicans 149 1,3-beta-D-glucan synthase subunit FKS1p G1942T mutant to Ki for Candida albicans SC5314 wild type 1,3-beta-D-glucan synthase subunit FKS1p
[18] = test system: Candida albicans; assay: Selectivity ratio of Ki for Candida albicans 2762 1,3-beta-D-glucan synthase subunit FKS1p T1922C mutant to Ki for Candida albicans SC5314 wild type 1,3-beta-D-glucan synthase subunit FKS1p
[19] = test system: Candida albicans; assay: Selectivity ratio of Ki for Candida albicans 121 1,3-beta-D-glucan synthase subunit FKS1p G4082A mutant to Ki for Candida albicans SC5314 wild type 1,3-beta-D-glucan synthase subunit FKS1p
[20] = test system: Candida albicans; assay: Selectivity ratio of Ki for Candida albicans A15 1,3-beta-D-glucan synthase subunit FKS1p T1933Y mutant to Ki for Candida albicans SC5314 wild type 1,3-beta-D-glucan synthase subunit FKS1p
[21] = test system: Candida albicans; assay: Selectivity ratio of Ki for Candida albicans 5415 1,3-beta-D-glucan synthase subunit FKS1p T1933C mutant to Ki for Candida albicans SC5314 wild type 1,3-beta-D-glucan synthase subunit FKS1p
[22] = test system: Candida albicans; assay: Selectivity ratio of Ki for Candida albicans 194 1,3-beta-D-glucan synthase subunit FKS1p C1934T/G4082R mutant to Ki for Candida albicans SC5314 wild type 1,3-beta-D-glucan synthase subunit FKS1p
[23] = test system: Candida albicans; assay: Selectivity ratio of Ki for Candida albicans 119 1,3-beta-D-glucan synthase subunit FKS1p T1921C mutant to Ki for Candida albicans SC5314 wild type 1,3-beta-D-glucan synthase subunit FKS1p
[24] = test system: Candida albicans; assay: Selectivity ratio of Ki for Candida albicans 90 1,3-beta-D-glucan synthase subunit FKS1p G4082R mutant to Ki for Candida albicans SC5314 wild type 1,3-beta-D-glucan synthase subunit FKS1p
[25] = test system: Candida albicans; assay: Selectivity ratio of Ki for Candida albicans 89 1,3-beta-D-glucan synthase subunit FKS1p C1934A mutant to Ki for Candida albicans SC5314 wild type 1,3-beta-D-glucan synthase subunit FKS1p
[26] = test system: Candida albicans; assay: Selectivity ratio of Ki for Candida albicans 177 1,3-beta-D-glucan synthase subunit FKS1p T1922C mutant to Ki for Candida albicans SC5314 wild type 1,3-beta-D-glucan synthase subunit FKS1p
[27] = test system: Candida albicans; assay: Selectivity ratio of Ki for Candida albicans 85 1,3-beta-D-glucan synthase subunit FKS1p C1934T mutant to Ki for Candida albicans SC5314 wild type 1,3-beta-D-glucan synthase subunit FKS1p
[28] = test system: Candida albicans; assay: Selectivity ratio of Ki for Candida albicans 122 1,3-beta-D-glucan synthase subunit FKS1p C1946A mutant to Ki for Candida albicans SC5314 wild type 1,3-beta-D-glucan synthase subunit FKS1p
[29] = test system: Candida albicans; assay: Selectivity ratio of Ki for Candida albicans 205 1,3-beta-D-glucan synthase subunit FKS1p T1933C mutant to Ki for Candida albicans SC5314 wild type 1,3-beta-D-glucan synthase subunit FKS1p

| SMILES | Km [1] | Vmax [1] | IC50 [2] | Ki [2] | Km [3] | Vmax [3] | MIC [4] | MIC [5] | IC50 [6] | Ki [6] | MIC [7] | IC50 [8] | Ki [8] | Km [9] | Vmax [9] | MIC [10] | Km [11] | Vmax [11] | MIC [12] | Km [13] | also measured |
| --- | --- | --- | --- | --- | --- | --- | --- | --- | --- | --- | --- | --- | --- | --- | --- | --- | --- | --- | --- | --- | --- |
| CCCCCOc1ccc(-c2cc(-c3ccc(C(=O)N[C@H]4C[C@@H](O)[C@@H](O)NC(=O)[C@@H]5[C@@H](O)[C@@H](C)CN5C(=O)[C@H]([C@H](O)CC(N)=O)NC(=O)[C@H]([C@H](O)[C@@H](O)c5ccc(O)c(OS(=O)(=O)O)c5)NC(=O)[C@@H]5C[C@@H](O)CN5C(=O)[C@H]([C@@H](C)O)NC4=O)cc3)no2)cc1 [MICAFUNGIN] (X1-[Orn(4R-OH,5R-OH)]T[Hyp][hTyr(3S-OH,4S-OH,3'-OSO3H)][Gln(3R-OH)][Pro(3S-OH,4S-Me)]; lactam 1-C) | 89 µM | 5.87 nmol/min | 2533 ng/mL (≈ 1.99 µM) | 867.13 ng/mL (≈ 0.683 µM) | 91 µM | 3.26 nmol/min | 0.5 µg/mL | 4 µg/mL | 1085 ng/mL (≈ 0.854 µM) | 2673.63 ng/mL (≈ 2.1 µM) | 8 µg/mL | 18.8 ng/mL (≈ 0.0148 µM) | 15.47 ng/mL (≈ 0.0122 µM) | 152 µM | 1.95 nmol/min | 0.5 µg/mL (≈ 0.394 µM) | 32 µM | 1.22 nmol/min | 4 µg/mL | 25 µM | Vmax [13]: 1.83 nmol/min; MIC [14]: 0.5 µg/mL; Km [15]: 67 µM; Vmax [15]: 4.71 nmol/min; IC50 [16]: 498.2 ng/mL (≈ 0.392 µM); Ki [16]: 840.48 ng/mL (≈ 0.662 µM) |
| CC[C@H](C)C[C@H](C)CCCCCCCCC(=O)N[C@H]1C[C@@H](O)[C@@H](NCCN)NC(=O)[C@@H]2[C@@H](O)CCN2C(=O)[C@H]([C@H](O)CCN)NC(=O)[C@H]([C@H](O)[C@@H](O)c2ccc(O)cc2)NC(=O)[C@@H]2C[C@@H](O)CN2C(=O)[C@H]([C@@H](C)O)NC1=O [CASPOFUNGIN] | 89 µM | 5.87 nmol/min | 2075 ng/mL (≈ 1.9 µM) | 860 ng/mL (≈ 0.787 µM) | 91 µM | 3.26 nmol/min | 0.33 µg/mL | 4 µg/mL | 245.4 ng/mL (≈ 0.224 µM) | 1480 ng/mL (≈ 1.35 µM) | 8 µg/mL | 0.5 ng/mL (≈ 0.000457 µM) | 0.46 ng/mL (≈ 0.000421 µM) | 152 µM | 1.95 nmol/min | 4 µg/mL (≈ 3.66 µM) | 32 µM | 1.22 nmol/min | 4 µg/mL | 25 µM | Vmax [13]: 1.83 nmol/min; MIC [14]: 0.5 µg/mL; Km [15]: 67 µM; Vmax [15]: 4.71 nmol/min; IC50 [16]: 33.72 ng/mL (≈ 0.0308 µM); Ki [16]: 308 ng/mL (≈ 0.282 µM) |
| CCCCCOc1ccc(-c2ccc(-c3ccc(C(=O)N[C@H]4C[C@@H](O)[C@@H](O)NC(=O)[C@@H]5[C@@H](O)[C@@H](C)CN5C(=O)[C@H]([C@@H](C)O)NC(=O)[C@H]([C@H](O)[C@@H](O)c5ccc(O)cc5)NC(=O)[C@@H]5C[C@@H](O)CN5C(=O)[C@H]([C@@H](C)O)NC4=O)cc3)cc2)cc1 [ANIDULAFUNGIN] ({pTerphenylCO(4''-OnC5H11)}-[Orn(4R-OH,5R-OH)]T[Hyp][hTyr(3S-OH,4S-OH)]T[Pro(3S-OH,4S-Me)]; lactam 1-C) | 89 µM | 5.87 nmol/min | 2739 ng/mL (≈ 2.4 µM) | 1163.37 ng/mL (≈ 1.02 µM) | 91 µM | 3.26 nmol/min | 0.25 µg/mL | 8 µg/mL | 989 ng/mL (≈ 0.867 µM) | 3223.1 ng/mL (≈ 2.83 µM) | 8 µg/mL | 1.83 ng/mL (≈ 0.0016 µM) | 0.63 ng/mL (≈ 0.000553 µM) | 152 µM | 1.95 nmol/min | 0.5 µg/mL (≈ 0.438 µM) | 32 µM | 1.22 nmol/min | 4 µg/mL | 25 µM | Ratio Ki [17]: > 100; Ratio Ki [18]: > 100; Ratio Ki [19]: > 100; Ratio Ki [20]: > 100; Ratio Ki [21]: > 100; Ratio Ki [22]: > 100; Ratio Ki [23]: > 100; Ratio Ki [24]: > 100; Ratio Ki [25]: > 100; Ratio Ki [26]: > 100; Ratio Ki [27]: > 100; Vmax [13]: 1.83 nmol/min; Ratio Ki [28]: > 100; MIC [14]: 0.44 µg/mL; Km [15]: 67 µM; Vmax [15]: 4.71 nmol/min; IC50 [16]: 75.99 ng/mL (≈ 0.0666 µM); Ki [16]: 84.57 ng/mL (≈ 0.0742 µM); Ratio Ki [29]: > 100 |
